Laboratory results as given in ChEMBL document CHEMBL5108074 (J Med Chem, 2022).
In brackets after ≈: the same amount, converted by molar mass.

Experiments:
[1] = Kinetic solubility of the compound in 0.1N HCl
[2] = Kinetic solubility of the compound in aqueous assay buffer at pH 7.7
[3] = biological target: T1, Plasma kallikrein (Homo sapiens, UniProt P03952); assay: Inhibition of human plasma kallikrein using H-D-Pro-Phe-Arg-AFC as flurogenic substrate preincubated for 5 mins followed by substrate addition by fluorometer analysis; format: cell-free
[4] = Half life in Sprague-Dawley rat at 10 mg/kg, po and 1 mg/kg, iv measured upto 24 hrs by LC-MS analysis; format: ADME, organism-based; conditions: in vivo
In short: (§1)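 Male Sprague-Dawley rats, two per route, single dose. IV: 1 mg/kg given as 1 mL/kg of a nominal 1 mg/mL formulation in vehicle. PO: 10 mg/kg given as 5 mL/kg of a 2 mg/mL formulation. PK parameters from noncompartmental analysis. Clearance expressed relative to rat liver blood flow of 80 mL/min/kg.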

[5] = Oral bioavailability in Sprague-Dawley rat at 10 mg/kg measured upto 24 hrs by LC-MS analysis; format: ADME, organism-based; conditions: in vivo; in short: as §1
[6] = Clearance in Sprague-Dawley rat blood at 1 mg/kg, iv measured upto 24 hrs by LC-MS analysis; format: ADME, organism-based; conditions: whole blood; in short: as §1
[7] = Thermodynamic solubility of the compound in FaSSGF at 1 mg/ml at pH 1.6 measured after 4 hrs; format: physicochemical; conditions: for solubility thermodynamic at 4 h: FaSSGF, pH 1.6, read-out: Therm_solubility
In short: (§2)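 Compound (nominal 1 or 100 mg/mL as free base) added to biorelevant medium preheated to 37 °C: FaSSGF at pH 1.6 or FaSSIF at pH 6.5. Vortexed, then shaken 4 h at 37 °C (~500 rpm). Centrifuged at 15000g for 10 min at 37 °C. Supernatant diluted and quantified against calibration standards. Crystalline material used where stated.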

[8] = Thermodynamic solubility of the compound in FaSSIF at 1 mg/ml at pH 6.5 measured after 4 hrs; format: physicochemical; conditions: for Therm_solubility: simulated gi fluid, pH 6.5, 4 h; in short: as §2
[9] = Clearance in Sprague-Dawley rat assessed as liver blood flow at 1 mg/kg, iv measured upto 24 hrs by LC-MS analysis; format: ADME, organism-based; conditions: in vivo; in short: as §1
[10] = Metabolic stability in human liver microsomes assessed as intrinsic clearance per mg of protein measured upto 60 mins in presence of NADPH regenerating system by LC-MS/MS analysis; format: ADME, Microsome; conditions: for microsomal intrinsic clearance: microsomes, 1 h
[11] = Apparent permeability of the compound across apical side to basolateral side in human Caco-2 cells incubated for 1 hr by LC-MS/MS analysis; conditions: for Papp: caco-2, 1 h
[12] = Thermodynamic solubility of the compound in FaSSGF at 1 mg/ml at pH 1.6 using crystalline form of sample measured after 4 hrs; format: physicochemical; conditions: pH 1.6, 4 h; in short: as §2
[13] = biological target: Cytochrome P450 2C9 (Homo sapiens, UniProt P11712); assay: Inhibition of CYP2C9 in human liver microsomes assessed as reduction in 4 hydroxy-diclofenac metabolite formation incubated for 30 mins in presence of NADPH by LC-MS/MS analysis; format: ADME, Microsome
[14] = biological target: T1, Plasma kallikrein; assay: Inhibition of DXS induced human whole plasma kallikrein using H-D-Pro-Phe-Arg-AFC as substrate preincubated for 5 mins followed by DXS stimulation by fluorometer analysis; format: cell-free
[15] = Volume of distribution at steady state in Beagle dog at 1 mg/kg, po and 1 mg/kg, iv measured upto 24 hrs by LC-MS analysis; format: ADME, organism-based, Canis lupus familiaris; conditions: in vivo
[16] = biological target: Cytochrome P450 2B6 (Homo sapiens, UniProt P20813); assay: Inhibition of CYP2B6 in human liver microsomes assessed as reduction in hydroxybupropion metabolite formation incubated for 30 mins in presence of NADPH by LC-MS/MS analysis; format: ADME, Microsome
[17] = biological target: T2, Cytochrome P450 3A4 (Homo sapiens, UniProt P08684); assay: Inhibition of CYP3A4 in human liver microsomes assessed as reduction in 6beta-hydroxytestosterone metabolite formation using testosterone as substrate incubated for 30 mins in presence of NADPH by LC-MS/MS analysis; format: ADME, Microsome
[18] = biological target: T2, Cytochrome P450 3A4; assay: Inhibition of CYP3A4 in human liver microsomes assessed as reduction in 6beta-hydroxymidazolam metabolite formation using midazolam as substrate incubated for 30 mins in presence of NADPH by LC-MS/MS analysis; format: ADME, Microsome
[19] = Clearance in Beagle dog assessed as liver blood flow at 1 mg/kg, iv measured upto 24 hrs by LC-MS analysis; format: ADME, organism-based, Canis lupus familiaris; conditions: in vivo
[20] = biological target: Cytochrome P450 2C8 (Homo sapiens, UniProt P10632); assay: Inhibition of CYP2C8 in human liver microsomes assessed as reduction in 6 alpha-hydroxypaclitaxel metabolite formation incubated for 30 mins in presence of NADPH by LC-MS/MS analysis; format: ADME, Microsome
[21] = Clearance in Beagle dog blood at 1 mg/kg, iv measured upto 24 hrs by LC-MS analysis; format: ADME, organism-based, Canis lupus familiaris; conditions: whole blood
[22] = biological target: Cytochrome P450 2C19 (Homo sapiens, UniProt P33261); assay: Inhibition of CYP2C19 in human liver microsomes assessed as reduction in 4-hydroxymephenytoin metabolite formation incubated for 30 mins in presence of NADPH by LC-MS/MS analysis; format: ADME, Microsome
[23] = biological target: T3, Cytochrome P450 1A2 (Homo sapiens, UniProt P05177); assay: Inhibition of CYP1A2 in human liver microsomes assessed as reduction in acetaminophen metabolite formation incubated for 30 mins in presence of NADPH by LC-MS/MS analysis; format: ADME, Microsome
T3 sequence (P05177 whole entry): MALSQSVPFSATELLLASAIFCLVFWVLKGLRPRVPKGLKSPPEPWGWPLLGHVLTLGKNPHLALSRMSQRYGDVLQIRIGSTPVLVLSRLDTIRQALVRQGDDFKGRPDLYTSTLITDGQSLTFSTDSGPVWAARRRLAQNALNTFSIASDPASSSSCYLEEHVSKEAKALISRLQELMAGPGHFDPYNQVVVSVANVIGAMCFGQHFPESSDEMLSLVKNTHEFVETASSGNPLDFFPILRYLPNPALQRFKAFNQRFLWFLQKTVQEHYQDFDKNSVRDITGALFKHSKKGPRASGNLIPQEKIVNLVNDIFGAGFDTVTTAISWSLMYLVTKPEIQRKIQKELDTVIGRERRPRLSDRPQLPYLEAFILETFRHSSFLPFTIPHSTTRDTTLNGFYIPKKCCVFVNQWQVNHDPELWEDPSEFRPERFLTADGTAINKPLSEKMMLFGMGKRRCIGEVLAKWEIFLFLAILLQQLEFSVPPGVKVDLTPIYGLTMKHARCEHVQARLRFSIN

[24] = biological target: Voltage-gated inwardly rectifying potassium channel KCNH2 (Homo sapiens, UniProt Q12809); assay: Inhibition of hERG expressed in CHO cells by whole cell patch clamp assay; format: toxicity, cell-based
In short: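 hERG K+ current recorded by automated whole-cell patch clamp in CHO cells stably expressing hERG. Concentrations tested up to a maximum of 33 μM.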

[25] = Oral bioavailability in Beagle dog at 1 mg/kg measured upto 24 hrs by LC-MS analysis; format: ADME, organism-based, Canis lupus familiaris; conditions: in vivo
[26] = Thermodynamic solubility of the compound in FaSSIF at 1 mg/ml at pH 6.5 using crystalline form of sample measured after 4 hrs; format: physicochemical; conditions: simulated gi fluid, pH 6.5, 4 h; in short: as §2
[27] = biological target: Cytochrome P450 2D6 (Homo sapiens, UniProt P10635); assay: Inhibition of CYP2D6 in human liver microsomes assessed as reduction in dextrorphan metabolite formation incubated for 30 mins in presence of NADPH by LC-MS/MS analysis; format: ADME, Microsome
[28] = Half life in Beagle dog at 1 mg/kg, po and 1 mg/kg, iv measured upto 24 hrs by LC-MS analysis; format: ADME, organism-based, Canis lupus familiaris; conditions: in vivo

T1 sequence (P03952 20-390 limits assumed): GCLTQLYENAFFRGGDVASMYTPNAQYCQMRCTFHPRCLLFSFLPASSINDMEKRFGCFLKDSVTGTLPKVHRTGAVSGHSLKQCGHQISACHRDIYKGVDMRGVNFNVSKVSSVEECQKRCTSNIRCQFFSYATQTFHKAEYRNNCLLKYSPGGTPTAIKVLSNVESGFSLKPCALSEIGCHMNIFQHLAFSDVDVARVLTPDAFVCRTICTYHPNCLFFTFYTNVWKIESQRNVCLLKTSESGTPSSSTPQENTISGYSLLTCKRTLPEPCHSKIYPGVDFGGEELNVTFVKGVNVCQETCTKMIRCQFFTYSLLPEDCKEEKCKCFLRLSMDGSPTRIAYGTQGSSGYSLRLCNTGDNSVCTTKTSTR
T1 sequence (P03952 391-638 limits assumed): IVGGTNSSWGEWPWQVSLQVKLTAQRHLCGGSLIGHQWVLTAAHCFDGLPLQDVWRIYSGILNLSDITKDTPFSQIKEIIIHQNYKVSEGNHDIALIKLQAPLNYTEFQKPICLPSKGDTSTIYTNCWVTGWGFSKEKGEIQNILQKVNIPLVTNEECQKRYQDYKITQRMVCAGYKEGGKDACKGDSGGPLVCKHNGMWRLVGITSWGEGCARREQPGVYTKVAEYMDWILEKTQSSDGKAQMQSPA
T2 sequence (P08684 whole entry): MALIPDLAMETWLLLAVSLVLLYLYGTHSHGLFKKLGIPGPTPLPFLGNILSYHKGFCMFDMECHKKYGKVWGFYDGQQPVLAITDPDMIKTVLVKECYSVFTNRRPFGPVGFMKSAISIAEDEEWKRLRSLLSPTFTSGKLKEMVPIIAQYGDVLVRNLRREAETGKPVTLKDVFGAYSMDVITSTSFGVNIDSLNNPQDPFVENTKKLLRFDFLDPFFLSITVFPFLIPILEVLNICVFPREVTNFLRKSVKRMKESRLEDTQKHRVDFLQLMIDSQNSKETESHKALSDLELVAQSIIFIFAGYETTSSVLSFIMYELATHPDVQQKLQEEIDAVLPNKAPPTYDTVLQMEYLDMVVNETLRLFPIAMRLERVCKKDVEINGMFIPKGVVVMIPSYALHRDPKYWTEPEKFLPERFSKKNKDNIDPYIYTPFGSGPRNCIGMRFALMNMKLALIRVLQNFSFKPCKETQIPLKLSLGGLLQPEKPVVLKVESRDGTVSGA
Sequence of Cytochrome P450 2D6 (P10635 whole entry): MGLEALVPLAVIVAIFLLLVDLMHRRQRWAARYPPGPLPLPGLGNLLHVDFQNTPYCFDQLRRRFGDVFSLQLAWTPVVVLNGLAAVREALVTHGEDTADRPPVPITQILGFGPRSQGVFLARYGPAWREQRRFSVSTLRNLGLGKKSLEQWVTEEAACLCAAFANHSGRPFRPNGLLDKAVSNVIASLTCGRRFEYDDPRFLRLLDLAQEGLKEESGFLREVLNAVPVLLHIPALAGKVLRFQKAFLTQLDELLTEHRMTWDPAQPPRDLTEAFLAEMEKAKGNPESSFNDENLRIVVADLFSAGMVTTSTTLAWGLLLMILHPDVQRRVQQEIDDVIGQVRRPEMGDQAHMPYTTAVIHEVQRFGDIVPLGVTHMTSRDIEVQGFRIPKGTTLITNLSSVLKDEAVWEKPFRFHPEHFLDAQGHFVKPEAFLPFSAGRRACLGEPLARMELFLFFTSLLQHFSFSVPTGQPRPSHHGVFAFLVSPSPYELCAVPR
Sequence of Cytochrome P450 2C9 (P11712 whole entry): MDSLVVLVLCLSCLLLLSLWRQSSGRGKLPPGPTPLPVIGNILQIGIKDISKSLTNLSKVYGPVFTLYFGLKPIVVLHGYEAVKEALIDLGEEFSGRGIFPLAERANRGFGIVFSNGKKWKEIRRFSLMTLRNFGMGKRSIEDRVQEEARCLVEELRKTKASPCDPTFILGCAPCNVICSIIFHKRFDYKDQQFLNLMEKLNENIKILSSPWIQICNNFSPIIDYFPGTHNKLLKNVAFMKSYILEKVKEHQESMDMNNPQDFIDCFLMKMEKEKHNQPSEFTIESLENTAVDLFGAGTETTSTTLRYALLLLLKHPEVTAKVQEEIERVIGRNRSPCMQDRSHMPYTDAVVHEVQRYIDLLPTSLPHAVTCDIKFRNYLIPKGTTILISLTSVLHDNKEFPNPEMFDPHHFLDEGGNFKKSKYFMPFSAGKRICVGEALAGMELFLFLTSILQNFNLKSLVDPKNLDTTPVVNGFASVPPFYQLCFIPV
Sequence of Cytochrome P450 2C19 (P33261 whole entry): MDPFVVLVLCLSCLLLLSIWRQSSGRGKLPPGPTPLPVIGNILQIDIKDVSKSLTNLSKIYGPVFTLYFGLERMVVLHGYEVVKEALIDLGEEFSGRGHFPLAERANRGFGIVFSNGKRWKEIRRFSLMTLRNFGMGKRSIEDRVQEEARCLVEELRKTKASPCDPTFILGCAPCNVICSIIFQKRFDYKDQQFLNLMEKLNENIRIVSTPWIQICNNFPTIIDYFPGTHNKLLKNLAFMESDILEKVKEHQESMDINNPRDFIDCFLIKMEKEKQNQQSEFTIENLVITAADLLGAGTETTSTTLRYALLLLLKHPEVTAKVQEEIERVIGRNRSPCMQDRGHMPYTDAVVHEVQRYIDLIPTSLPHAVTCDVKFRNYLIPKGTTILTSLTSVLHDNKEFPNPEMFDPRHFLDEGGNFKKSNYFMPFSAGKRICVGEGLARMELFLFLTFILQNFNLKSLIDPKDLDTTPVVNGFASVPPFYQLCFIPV
Sequence of Voltage-gated inwardly rectifying potassium channel KCNH2 (Q12809 whole entry): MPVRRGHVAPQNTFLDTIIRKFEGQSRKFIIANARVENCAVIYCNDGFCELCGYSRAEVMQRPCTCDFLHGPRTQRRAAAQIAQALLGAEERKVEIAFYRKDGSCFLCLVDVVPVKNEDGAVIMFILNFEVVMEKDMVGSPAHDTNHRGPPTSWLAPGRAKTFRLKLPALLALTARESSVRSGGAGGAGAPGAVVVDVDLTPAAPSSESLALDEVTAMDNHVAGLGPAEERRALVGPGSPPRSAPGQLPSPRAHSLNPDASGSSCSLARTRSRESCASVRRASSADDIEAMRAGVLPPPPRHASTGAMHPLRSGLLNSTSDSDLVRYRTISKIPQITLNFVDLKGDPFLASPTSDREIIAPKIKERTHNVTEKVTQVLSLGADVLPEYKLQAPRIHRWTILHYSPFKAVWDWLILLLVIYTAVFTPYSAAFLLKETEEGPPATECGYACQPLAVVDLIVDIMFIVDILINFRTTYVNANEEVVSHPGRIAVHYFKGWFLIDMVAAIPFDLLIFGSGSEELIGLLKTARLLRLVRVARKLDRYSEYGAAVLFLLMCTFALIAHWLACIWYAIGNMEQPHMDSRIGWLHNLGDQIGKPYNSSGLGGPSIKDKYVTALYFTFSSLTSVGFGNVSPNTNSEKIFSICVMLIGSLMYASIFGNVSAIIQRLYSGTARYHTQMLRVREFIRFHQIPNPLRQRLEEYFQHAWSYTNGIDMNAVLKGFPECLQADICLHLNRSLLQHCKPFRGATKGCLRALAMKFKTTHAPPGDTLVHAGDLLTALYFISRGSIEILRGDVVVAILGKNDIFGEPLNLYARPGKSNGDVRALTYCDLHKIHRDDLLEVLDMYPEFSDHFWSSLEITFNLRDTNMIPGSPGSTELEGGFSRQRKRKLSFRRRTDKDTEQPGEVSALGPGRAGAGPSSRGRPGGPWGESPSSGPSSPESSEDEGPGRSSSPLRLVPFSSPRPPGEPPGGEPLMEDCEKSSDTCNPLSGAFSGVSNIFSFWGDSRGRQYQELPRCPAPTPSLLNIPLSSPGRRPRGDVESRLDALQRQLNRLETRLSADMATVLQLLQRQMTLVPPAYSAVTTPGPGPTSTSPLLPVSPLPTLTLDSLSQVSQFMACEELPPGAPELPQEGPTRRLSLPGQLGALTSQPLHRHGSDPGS
Sequence of Cytochrome P450 2B6 (P20813 whole entry): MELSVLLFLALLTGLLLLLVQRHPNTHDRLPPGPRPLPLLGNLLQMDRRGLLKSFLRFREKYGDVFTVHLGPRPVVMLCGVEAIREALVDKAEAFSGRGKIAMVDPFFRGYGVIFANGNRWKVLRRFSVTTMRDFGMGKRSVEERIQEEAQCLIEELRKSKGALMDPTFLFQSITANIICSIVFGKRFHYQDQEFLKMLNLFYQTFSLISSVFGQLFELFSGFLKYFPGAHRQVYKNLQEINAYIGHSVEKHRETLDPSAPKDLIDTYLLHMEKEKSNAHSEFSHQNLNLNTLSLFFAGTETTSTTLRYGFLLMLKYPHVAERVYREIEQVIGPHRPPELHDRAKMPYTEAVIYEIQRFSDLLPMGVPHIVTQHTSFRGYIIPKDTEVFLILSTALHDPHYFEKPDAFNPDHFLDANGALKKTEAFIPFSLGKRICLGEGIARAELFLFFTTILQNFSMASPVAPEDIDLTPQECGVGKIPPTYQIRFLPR
Sequence of Cytochrome P450 2C8 (P10632 whole entry): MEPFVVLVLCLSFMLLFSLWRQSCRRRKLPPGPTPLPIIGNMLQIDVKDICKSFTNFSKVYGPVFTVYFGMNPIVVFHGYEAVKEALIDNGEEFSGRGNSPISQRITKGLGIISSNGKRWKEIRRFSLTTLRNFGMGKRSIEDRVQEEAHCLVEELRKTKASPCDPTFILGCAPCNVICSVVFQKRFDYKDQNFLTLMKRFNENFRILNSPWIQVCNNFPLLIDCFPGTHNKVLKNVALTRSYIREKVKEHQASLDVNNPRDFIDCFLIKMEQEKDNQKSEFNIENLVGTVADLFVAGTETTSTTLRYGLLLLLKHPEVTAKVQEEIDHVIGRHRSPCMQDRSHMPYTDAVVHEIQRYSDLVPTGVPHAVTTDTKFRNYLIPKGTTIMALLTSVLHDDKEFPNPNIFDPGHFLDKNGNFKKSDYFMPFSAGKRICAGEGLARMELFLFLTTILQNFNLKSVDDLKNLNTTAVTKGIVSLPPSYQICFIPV

| SMILES | solubility kinetic [1] | solubility kinetic [2] | IC50 [3] | t1/2 [4] | F [5] | clearance [6] | LBF [9] | microsomal intrinsic clearance [10] | Papp [11] | other results |
| --- | --- | --- | --- | --- | --- | --- | --- | --- | --- | --- |
| COCc1nn(Cc2ccc(Cn3ccccc3=O)cc2)cc1C(=O)NCc1nccc(OC)c1C |  |  | 0.0041 µM | 1 h | 31% | 35 mL/min/kg | 44% |  |  | solubility thermodynamic at 4 h [7]: 970 µg/mL (≈ 1990 µM); Therm_solubility [8]: 110 µg/mL |
| COCc1nn(Cc2ccc(Cn3ccccc3=O)cc2)cc1C(=O)NCc1c(C#N)ccc(OC)c1F | > 120 µg/mL | > 120 µg/mL | 0.001 µM | 1.1 h | 20% | 27.6 mL/min/kg | 35% | 58 µL/min | 14 10^-6 cm/s | solubility thermodynamic at 4 h [7]: 21 µg/mL (≈ 40.7 µM); solubility thermodynamic at 4 h ([8]; FaSSIF, pH 6.5, read-out: Therm_solubility): 31 µg/mL (≈ 60.1 µM) |
| COCc1nn(Cc2ccc(Cn3ccccc3=O)cc2)cc1C(=O)NCc1c(F)ccc(OC)c1F | > 120 µg/mL | > 120 µg/mL | 0.006 µM | 0.7 h | 64% | 23.7 mL/min/kg | 30% | 92 µL/min | 18 10^-6 cm/s | Therm_solubility [12]: 9 µg/mL; IC50 [13]: 13 µM; IC50 [14]: 0.5 µM; Vdss [15]: 0.36 L/kg; IC50 [16]: > 25 µM; IC50 [17]: 11 µM; IC50 [18]: 19 µM; LBF [19]: 74%; IC50 [20]: 14 µM; clearance [21]: 24.5 mL/min/kg; IC50 [22]: > 25 µM; IC50 [23]: > 25 µM; IC50 [24]: > 33 µM; F [25]: 16%; Therm_solubility [26]: 9 µg/mL; IC50 [27]: > 25 µM |
| COc1ccnc(CNC(=O)c2cn(Cc3ccc(Cn4ccccc4=O)cc3)nc2C(F)(F)F)c1F |  |  |  | 1.1 h | 97% | 11.1 mL/min/kg | 14% | 49 µL/min | 17 10^-6 cm/s | IC50 [13]: > 25 µM; IC50 [14]: 0.076 µM; Vdss [15]: 0.63 L/kg; IC50 [17]: > 25 µM; IC50 [18]: > 25 µM; t1/2 [28]: 0.9 h; LBF [19]: 48%; clearance [21]: 15.9 mL/min/kg; IC50 [22]: > 25 µM; IC50 [23]: > 25 µM; IC50 [24]: > 33 µM; F [25]: 32%; Therm_solubility ([7]; buffer, pH 1.6, 4 h): 690 µg/mL; IC50 [27]: > 25 µM; Therm_solubility [8]: 20 µg/mL |
| COCc1nn(Cc2ccc(Cn3ccccc3=O)cc2)cc1C(=O)NCc1cccc(OC)c1F | > 120 µg/mL | > 120 µg/mL | 0.017 µM |  |  |  |  | 45 µL/min | 25 10^-6 cm/s |  |
| Nc1cccc2cc(CNC(=O)c3cnn(Cc4ccc(Cn5ccccc5=O)cc4)c3)ccc12 |  |  |  |  |  |  |  |  |  | microsomal CLint ([10]; liver microsomes, read-out: CLH): 37 µL/min/mg; Papp A→B at 1 h ([11]; Caco-2): 2 ×10⁻⁶ cm/s |
| COc1ccc(F)c(CNC(=O)c2cn(Cc3ccc(Cn4ccccc4=O)cc3)nc2CN(C)C)c1F |  |  | 0.0063 µM |  |  |  |  | 280 µL/min | 14 10^-6 cm/s |  |

Continued, in another order:

| solubility kinetic [1] | solubility kinetic [2] | SMILES | IC50 [3] | t1/2 [4] | F [5] | clearance [6] | LBF [9] | microsomal intrinsic clearance [10] | Papp [11] | other results |
| --- | --- | --- | --- | --- | --- | --- | --- | --- | --- | --- |
| > 120 µg/mL | > 120 µg/mL | COCc1nn(Cc2ccc(Cn3ccccc3=O)cc2)cc1C(=O)NCc1cc(OC)ccc1F |  |  |  |  |  |  |  |  |
| 29 µg/mL (≈ 59.4 µM) | > 120 µg/mL | CCc1cccc(CNC(=O)c2cn(Cc3ccc(Cn4ccccc4=O)cc3)nc2COC)c1F |  |  |  |  |  |  |  |  |
| > 120 µg/mL | > 120 µg/mL | COCc1nn(Cc2ccc(Cn3ccccc3=O)cc2)cc1C(=O)NCc1c(Cl)ccc(OC)c1F |  |  |  |  |  | 120 µL/min |  |  |
| > 120 µg/mL | > 120 µg/mL | COc1cccc(CNC(=O)c2cn(Cc3ccc(Cn4ccccc4=O)cc3)nc2N(C)C)c1F |  |  |  |  |  |  |  |  |
| > 110 µg/mL | 58 µg/mL (≈ 119 µM) | COc1cccc(CNC(=O)c2cn(Cc3ccc(Cn4ccccc4=O)cc3)nc2C2CC2)c1F |  |  |  |  |  | 170 µL/min |  |  |
| > 120 µg/mL | > 120 µg/mL | COCc1nn(Cc2ccc(Cn3ccccc3=O)cc2)cc1C(=O)NCc1cccc(O)c1F |  |  |  |  |  |  |  |  |
